Screens (PubChem BioAssay)
ROMK mod: human ROMK K+ channel modulation, primary screen; Tet-inducible ROMK, thallium flux fluorescence; actives lie on both sides; P48048; actives 2% (n = 130,000); B-score at 10 µM;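 active = signal ratio slope over the read window, or its plate-corrected B-score, at least 3 SD from the plate mean, either direction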;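 also: B-score of the F/F0 ratio slope over 7 to 12 s after thallium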
PMI act hi M6P: increases human PMI activity with near-saturating mannose 6-phosphate; P34949; coupled PMI enzyme assay, resazurin fluorescence, 20 min; stronger effect = higher value; 1 = untreated enzyme, 0 = substrate-free blank; activation factor at 20 µM; actives 0.34% (n = 190,000);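 active = activation factor of 2 or more at 20 µM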
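Material: human phosphomannose isomerase with PGI, G6PDH, diaphorase coupling enzymes. Quantity: 15 ng/mL PMI. Medium: HEPES pH 7.4 buffer with MgCl2 and Tween-20. Reagent: Near-saturating mannose-6-phosphate, 1.0 mM. Compound: 20 µM single dose. Times: enzyme reaction with compound 20 min at room temperature. Detection: resorufin fluorescence at Ex 544/Em 590 nm.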
ABCG2 inh: human ABCG2 inhibition, ABCB1 as counter-screen; AID 1325; inhibition, % at 6.6 µM; Q9UNQ0; IgMXP3 cells, JC-1 efflux, flow cytometry; actives 0.1% (n = 190,000);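 active = inhibition above 80%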;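 also: 0% = DMSO and 100% = nicardipine control wells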
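Test system: IgMXP3 cells (ABCG2) mixed with DDAO far-red-labelled CCRF-Adr cells (ABCB1). Reagent: JC-1 transporter substrate. Compound dosing: single test compound dose, 6.6 µM final. Times: 10 min compound exposure, 25 °C. Detection: flow cytometry of retained JC-1 fluorescence. Read-out basis: efflux inhibition in percent versus controls. Controls: nicardipine and DMSO wells.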
ABCB1 block: blocks JC-1 efflux by human ABCB1 transporter; P08183; inhibition, % at 6.6 µM; actives 0.067% (n = 190,000); CCRF-Adr cells, flow cytometry; in the data active = inhibition above about 40%;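 also: 0% = vehicle and 100% = reference inhibitor; higher value means more JC-1 retained so stronger ABCB1 efflux block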
KCC2 mod: modulators of human KCC2 chloride dependent transport; actives 2.2% (n = 190,000); B-score of Tl+ flux slope (higher = more flux/activation; lower = inhibition) at 10 µM; KCC2 cells, thallium flux FluoZin-2 fluorescence; Q9H2X9;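 active = thallium flux slope and its plate-corrected score both differing from the plate sample mean at a set confidence after two filtering rounds, in either direction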;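 also: slope of fluorescence scaled to starting intensity during 10 to 20 s after thallium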
PMI activator: increases human mannose-6-phosphate isomerase activity | P34949 | purified human PMI, coupled resazurin fluorescence, 20 min; stronger effect = higher value; 1 = vehicle control, 0 substrate-free wells | activation factor at 20 µM | actives 0.005% (n = 190,000) | AID 1214;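 active = activation factor of 2 or more at 20 µM, relative to plate controls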
ROMK hit retest: confirmation of human ROMK potassium channel modulators; shares compounds with ROMK mod; normalized thallium flux (F/F0 slope) at 10 µM; actives 54% (n = 3,000); ROMK thallium flux, fluorescence ratio; stronger effect = lower value;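 active = Flux at 10 µM at least 3 SD below or above vehicle control mean in one or both replicates; inconclusive = no clear call, values can overlap the other calls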
An asterisk follows results filed as active; i = inactive; ? = inconclusive; nt = not tested or not shown. Sampled rows, rich in hits. Any-hit rate of the full collection: about 3.3%.

SMILES | ROMK mod | PMI act hi M6P | ABCG2 inh | ABCB1 block | KCC2 mod | PMI activator | ROMK hit retest
Fc1ccc(N2CCN(C(c3cccs3)c3nnnn3C3CCCC3)CC2)cc1 (configuration not stated) | -0.043 | 0.9 | 4 | 1 | nt | 0.9 | nt
O=C(O)c1ccc(Cn2cnc3scc(-c4ccccc4)c3c2=O)cc1 | -6* | 0.9 | 18 | 2 | -0.4 | 0.9 | 0.055*
NNC(=O)c1ccc(CSc2cccc3cccnc23)cc1 | 0.2 | 1 | 0 | 0 | 0.0056 | 1 | nt
Cc1cccc(C(=O)N2CCC(=O)N(C(COCc3cccc(C(F)(F)F)c3)Cc3ccccc3)CC2)c1 (configuration not stated) | -3.3* | 0.9 | 0 | 3 | -0.9 | 0.9 | 0.058*
C=CCSc1nccc(-c2nn(-c3ccc(C)cc3)ccc2=O)n1 | nt | 0.9 | 7 | 0 | -1 | 1 | nt
Cc1cc2nc(/N=C(\N)NC(=O)N3c4ccccc4Sc4ccccc43)nc(C)c2cc1C | -0.012 | 1 | -1 | 0 | -1.8 | 1 | nt
CN(C)c1cc(O)c(C(=S)Nc2ccccc2)c(N(C)C)c1 | -3.3* | 0.5 | 19 | 1 | nt | 0.9 | 0.063*
c1nnc(NC2=NCCC2)s1 | 1.6* | 1 | 1 | 0 | 0.85 | 0.9 | 0.078
O=C(NC(=S)Nc1ccccc1F)c1ccc(Br)o1 | nt | 1 | 21 | 1 | i | 0.9 | 0.14*
O=C(c1ccc(COc2ccc(Cl)cc2)o1)N1N=C(C(F)F)CC1(O)C(F)F (configuration not stated) | nt | 0.9 | 13 | 5 | -2 | 0.9 | nt
NC(N)=Nc1nc(-c2ccccc2)c2cc(F)ccc2n1 | -3.7* | 1 | 11 | 0 | 0.78 | 1 | 0.06*
CCC(C)NCC(=O)Nc1ccc(-c2nc3cc(NC(=O)CNC(C)CC)ccc3o2)cc1 (configuration not stated) | -2.3* | 1 | 2 | 0 | -0.018 | 0.9 | 0.061*
O=C(Cc1ccccc1Cl)N1CCN(c2ncccn2)CC1 | -2.1 | 1 | 4 | 1 | -0.06 | 1 | nt
CCOc1ccc(OCC)c(NC(=O)CN2CCN(C(=O)c3ccco3)CC2)c1 | nt | 1 | 0 | -1 | -0.78 | 0.9 | nt
Clc1ccc(-c2nn3c(-c4ccccc4)nnc3s2)cc1 | nt | 1 | 5 | 0 | -1.6 | 1 | nt
O=C(c1ccc(-c2cc(Cl)ccc2Cl)o1)N1CCOCC1 | -3.5* | nt | 6 | 1 | -1.2 | nt | 0.063*
CCNc1ccc(C2(O)C(=O)c3ccccc3C2=O)cc1 | 0.055 | 0.9 | 0 | 3 | 0.082 | 1 | nt
COc1ccc(C(=O)CCN2CCN(c3ccccc3F)CC2)cc1 | -10* | 0.8 | 5 | 1 | -1.3 | 0.8 | 0.077
COc1ccccc1NC(=O)/C=C/c1ccc2c(c1)OCO2 | 5.1* | 0.9 | 4 | 0 | 0.038 | 1 | 0.091
CSc1nc(C)cc(OCNC(=O)c2cccs2)n1 | -0.86 | 1.1 | 15 | 1 | nt | 1 | nt
Cc1ccc(S(=O)(=O)Cn2nnnc2C(C(C)C)N2CCSCC2)cc1 (configuration not stated) | -0.43 | 0.7 | 1 | 2 | nt | 0.6 | nt
COc1cc2ncnc(NCc3ccccc3C)c2cc1OC | nt | 0.9 | 1 | 1 | -0.96 | 0.9 | ?
CC1CCCCC1NC(=O)CN1C(=O)CSc2cc(S(=O)(=O)N3CCCCCC3)ccc21 (configuration not stated) | -4.5* | 1.1 | -6 | 1 | -3 | 1 | 0.065*
CC1=NN(C(=O)c2ccccc2Cl)C(O)(c2cccnc2)C1 (configuration not stated) | 0.25 | 1.1 | -1 | 0 | -0.6 | 1.1 | ?
CC(C(=O)NC(=O)NC1CCCCC1)N1CCN(C(c2ccccc2)c2ccccc2)CC1 (configuration not stated) | -3.3* | 0.8 | 2 | 3 | -0.6 | 0.8 | 0.057*
SMILES | ROMK mod | PMI act hi M6P | ABCG2 inh | ABCB1 block | KCC2 mod | PMI activator | ROMK hit retest
CCOC(=O)c1cc(-c2ccc(/C=N\n3cnnc3)o2)ccc1Cl | nt | 0.9 | 8 | 1 | -0.2 | 0.9 | 0.066*
Cc1cc(Cl)n2c(nc3cc(F)c(F)cc32)c1C#N | -7.2* | 0.7 | 28 | 0 | -1.9 | 1 | 0.053*
CN(C)c1ccc(/C=C2\CCC/C(=C\c3ccccc3)C2=O)cc1 | nt | 0.8 | 0 | 1 | -0.44 | 0.9 | ?
O=C(Cn1ncc(Cl)c(Cl)c1=O)N1CCc2ccccc21 | -3.3* | 1 | 6 | 0 | nt | 1.1 | ?
O=c1cc(O)c2c(=O)n(-c3ccccc3)c3c(c2o1)CCCCCC3 | nt | 0.9 | 3 | 1 | -1.3 | 1 | nt
CCc1ccc(NC(=O)CN2C(=O)C(=O)N(Cc3ccccc3)C2=O)cc1 | 0.14 | 1.1 | 2 | 0 | -0.052 | 1.1 | nt
C=C(C)C1CC=C(C)/C(=N/NC(=O)c2ccc(NC(=O)c3cccc(C)c3)cc2)C1 (configuration not stated) | nt | 1 | 7 | 1 | 1.2 | 1 | nt
CC(C)OC(=O)Cn1cc(C#N)c2ccccc21 | -8.8* | 1 | 2 | 1 | 1.2 | 0.9 | 0.079
O=C(NCC1CCCO1)C1CCCN(c2ncccn2)C1 (configuration not stated) | nt | 1 | -1 | 0 | 0.44 | 1.1 | 0.076
Cn1c(SCC(=O)NC(C)(C)C)nnc1-c1cnccn1 | nt | 1 | 1 | 0 | -1.1 | 1 | nt
O=C(Cn1cnc2ccccc21)N/N=C/c1cccc([N+](=O)[O-])c1 | -0.21 | 0.9 | 29 | 1 | -0.34 | 1 | nt
CC(C)(C)C(=O)Cn1nc(Cl)nc1Cl | -0.91 | 1.1 | 0 | 0 | 0.28 | 1.2 | nt
Cc1ccc(-c2nc(-c3cccnc3)sc2CC(=O)Nc2ccc3nc(C)sc3c2)cc1 | 0.046 | 0.9 | -4 | 0 | 0.051 | 0.9 | nt
O=C(NCc1ccco1)C1CC(c2ccc(Cl)cc2)=NO1 (configuration not stated) | 4.6* | 1.1 | 0 | 0 | -0.48 | 1 | 0.093
COc1cc(-c2nc(CN3CCN(CC(C)C)C(=O)[C@@H]3C)c(C)o2)ccc1F | 0.46 | nt | 0 | 0 | -0.75 | nt | nt
COc1ccc(C=O)cc1COc1c(F)c(F)cc(F)c1F | 3.9* | 0.9 | 18 | 1 | -0.55 | 0.9 | 0.091
CN(C)c1ccc(C(c2ccc(N(C)C)cc2)c2ccc([N+](=O)[O-])cc2)cc1 | nt | nt | nt | nt | -1.1 | nt | nt
C=CCSc1nnc(C)c(/C=C/Nc2ccc(Cl)cc2)n1 | -3* | 0.8 | 5 | 0 | -0.79 | 1.1 | 0.046*
Cn1c(=O)c2c(-c3cccc(F)c3)c3c(nc2n(C)c1=O)-c1ccccc1C3O (configuration not stated) | nt | 1.6 | 7 | 1 | nt | 1.3 | nt
